Reference: publication PMC6859084 (Drug Design, Development and Therapy, 2019)
Like-named read-outs stand apart in the source and are kept apart here.

Tests used:
[1] = Pharmacokinetics after single oral dose of FDC or loose combination; format: in vivo, human; conditions: FDC to loose combination
Summary of the method: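 Healthy subjects, randomized open-label two-period crossover with 14-day washout, fasted overnight, single oral dose with 200 mL water. Heparinized blood drawn pre-dose to 72 h, centrifuged 1,800 rpm 8 min at 4°C, plasma mixed 1:1 with 5% formic acid, stored −70°C. LC-MS/MS (C18, positive ESI, MRM), validated 0.5–200 ng/mL. Non-compartmental parameters; log-transformed GMR from linear mixed-effects model.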

[2] = previously reported; cited from earlier work
LDL-C = conditions: cited from earlier work

SMILES	AUClast Geometric Mean Ratio (90% CI) [1]	Cmax Geometric Mean Ratio (90% CI) [1]	half-life [2] [h]	LDL-C reduction (LDL-C; first week after rosuvastatin administration) [%]	LDL-C reduction (LDL-C; second week after rosuvastatin administration) [%]
N[C@@H](CC(=O)N1CCc2c(nc(C(F)(F)F)nc2C(F)(F)F)C1)CN1CC(F)(F)CCC1=O [Gemigliptin]	1.02 (0.96–1.09)	1.08 (0.99–1.18)	17		
CC(C)c1nc(N(C)S(C)(=O)=O)nc(-c2ccc(F)cc2)c1/C=C/[C@@H](O)C[C@@H](O)CC(=O)O [Rosuvastatin]	1.02 (0.95–1.09)	1.09 (0.96–1.22)		64	90
